In the library only some 4.1% were active in any assay of this set; here they are far more common.
KCC2 mod – KCC2 (human) Cl- transport modulation. Q9H2X9. KCC2 cells, thallium flux FluoZin-2 fluorescence. B-score of Tl+ flux slope (higher = more flux/activation; lower = inhibition) at 10 µM. actives 2.2% (n = 190,000). AID 1456;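 active = thallium flux slope and its plate-corrected score both differing from the plate sample mean at a set confidence after two filtering rounds, in either direction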;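 note: slope of fluorescence scaled to starting intensity during 10 to 20 s after thallium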
KCNK9 inh – inhibitors of human KCNK9 two-pore domain potassium channel; AID 488922; Q9NPC2; actives 1.2% (n = 310,000); HEK293 KCNK9, FluxOR thallium flux fluorescence; stronger effect = lower value; B-score at 10 µM;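 active = ratio B-score over 3 SD below the library mean, with starting fluorescence within 5 SD of its mean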;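 note: negative B-score means less thallium flux so channel inhibition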
Target sequence (Q9NPC2 whole entry, looked up, the tested form may be a part): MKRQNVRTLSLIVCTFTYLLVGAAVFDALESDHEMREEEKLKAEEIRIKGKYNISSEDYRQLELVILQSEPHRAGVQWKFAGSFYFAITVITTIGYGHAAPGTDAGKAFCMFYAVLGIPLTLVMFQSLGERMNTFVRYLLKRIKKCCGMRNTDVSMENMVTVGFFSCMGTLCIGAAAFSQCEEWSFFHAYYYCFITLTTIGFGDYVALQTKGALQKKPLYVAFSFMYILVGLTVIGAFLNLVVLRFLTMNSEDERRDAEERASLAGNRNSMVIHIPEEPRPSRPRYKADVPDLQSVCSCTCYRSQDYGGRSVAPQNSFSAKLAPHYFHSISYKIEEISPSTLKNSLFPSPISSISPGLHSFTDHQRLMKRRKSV
KCNQ1 act – human KCNQ1 channel potentiation or activation; P51787; CHO-K1 KCNQ1, thallium flux FluxOR fluorescence; stronger effect = higher value; B-score at 10 µM; actives 0.35% (n = 310,000); AID 2648;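 active = fluorescence ratio B-score, a plate-corrected score, at least three library SD, with initial intensity B-score within 5 SD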
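Assay system: CHO-K1 cells stably expressing KCNQ1. Medium: assay buffer for compound exposure, DMSO matched across wells. Timing: 37 °C overnight plating, 90-min dark dye load, 20-min compound pretreatment. Signal: kinetic FluxOR fluorescence, 10 s baseline plus 110 s post-stimulus.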
KCNQ1 block – inhibitors of human KCNQ1 potassium channel; CHO-K1 KCNQ1, FluxOR thallium flux fluorescence; stronger effect = higher value; B-score at 10 µM; actives 1.3% (n = 310,000); AID 2642;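 active = compounds whose thallium flux B-score, printed positive for inhibition, exceeds three library SD while starting fluorescence stays within three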;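 note: channel opened by potassium depolarization with thallium stimulus after 20 min compound exposure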
hERG protect – compounds protecting human hERG from proarrhythmic drug block; AID 1511; CHO-hERG, FluxOR thallium flux, dofetilide IC70 present; activation (rescue from dofetilide block), less the hit threshold, % at 10 µM; Q12809; actives 0.51% (n = 310,000);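 active = activation above the mean of controls blocked by dofetilide plus 5 SD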;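 note: thallium influx through hERG after potassium depolarization seen as dye fluorescence rise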
KCNK3 inh – human KCNK3 channel inhibition, primary screen; O14649; B-score at 10 µM; AID 602410; actives 0.84% (n = 340,000); CHO-KCNK3 thallium flux, FluxOR fluorescence; stronger effect = lower value;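 active = B-score under library mean minus 4 SD, starting fluorescence ratio at most library mean plus 5 SD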;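 note: more negative B-score means stronger inhibition of thallium flux through KCNK3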
KCC2 secondary – confirmation of human KCC2 transport modulators. actives 15% (n = 3,700). shares compounds with KCC2 mod. normalised thallium flux (F/F0 slope) at 10 µM. HEK293-KCC2, thallium flux, FluoZin2 fluorescence; stronger effect = higher value;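 active = thallium flux slope above the same plate's solvent-only control mean plus 3 SD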
KCC2 bumet counter – bumetanide-insensitive thallium flux in KCC2 cells with ouabain, counter-screen. shares compounds with KCC2 mod. normalized thallium flux at 10 µM. actives 49% (n = 3,700). AID 1714. HEK293-KCC2 + bumetanide/ouabain, thallium flux FluoZin2; stronger effect = higher value;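 active = thallium entry rate above the same plate's blocked-transporter control wells by more than 3 SD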;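 note: raw slope of fluorescence over initial fluorescence between 10 and 20 s after thallium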
KCC2 sec2 – KCC2 (human) modulation, second secondary assay. shares compounds with KCC2 mod. actives 23% (n = 3,700). normalized thallium flux at 10 µM. HEK293-KCC2, thallium flux FluoZin2 fluorescence; actives lie on both sides; F/F0 rise rate, 10–20 s post-thallium;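 active = thallium flux slope more than 3 SD above or below the plate's solvent-only control mean, mostly below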;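 note: raw slope with 0.1% DMSO as baseline and bumetanide as block control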
HEK counter1 – acts in parental HEK cells, KCC2 counter-screen; shares compounds with KCC2 mod; HEK293 parental cells, thallium flux FluoZin2, ouabain; baseline-ratio fluorescence slope, 10–20 s after thallium; thallium flux rate (normalised fluorescence) at 10 µM; actives 46% (n = 3,700);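 active = thallium flux rate significantly above the same plate's solvent-only control wells, beyond their mean plus 3 SD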
KCC2 retest ouab – modulates human KCC2 on retest with ouabain; AID 1717; HEK293-KCC2, thallium flux FluoZin2 fluorescence; bidirectional: low = inhibitor, high = activator; raw Tl+ flux slope (below DMSO = inhibition, above = activation) at 10 µM; actives 48% (n = 3,700); shares compounds with KCC2 mod;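 active = thallium flux slope beyond 3 SD from same-plate DMSO control mean in most replicates, usually higher, sometimes lower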;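 note: slope of initial-normalized fluorescence between seconds 10 and 20 after thallium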
HEK293 Tl flux2 – acts in parental HEK cells, second KCC2 counter-screen | shares compounds with KCC2 mod | HEK293 parental, thallium flux FluoZin-2 fluorescence slope | thallium flux slope at 10 µM | actives 33% (n = 3,700);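 active = thallium flux slope above the same plate's solvent-control mean plus 3 SD in both duplicate wells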;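 note: run without ouabain in cells lacking the KCC2 cotransporter; slope of fluorescence scaled to its starting value between 10 and 20 s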
KCNK9 block conf – human KCNK9 inhibitor confirmation. shares compounds with KCNK9 inh. AID 492992. inhibition, % at 10 µM. HEK293 KCNK9 cells, FluxOR thallium flux fluorescence. actives 43% (n = 4,900);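 active = thallium signal inhibited by more than 5 SD of the compound-free buffer control wells, on both duplicate plates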;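 note: 0% = assay buffer control wells without compound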
Kir21 sel – mouse Kir2.1 off-target activity of KCNK9 modulators; Kir2.1 cells, FluxOR thallium flux fluorescence; actives 4% (n = 4,900); AID 492993; inhibition, % at 10 µM; shares compounds with KCNK9 inh;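 active = thallium signal drop more than 5 SD beyond the mean of the no-compound control wells, seen in both duplicate plates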;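 note: signal is fluorescence rise after thallium addition divided by baseline fluorescence; plate controls were assay buffer only for no effect and full block by chlorpromazine control for full effect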
KCNK9 uninduced – second counter-screen for KCNK9 modulators: effect in non-induced cells | shares compounds with KCNK9 inh | non-induced KCNK9-HEK293, FluxOR thallium flux | inhibition, % at 10 µM | actives 40% (n = 4,900);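 active = thallium signal drop beyond 5 SD of the untreated control mean, on both duplicate plates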;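 note: plate controls were buffer only IC0 wells for no effect and SID17386958 at its maximal inhibitory level for full effect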
Active calls of the source: *.

`CCOC1=C(C#N)CC2(CC1)c1ccccc1-c1ccccc12` gave KCNK3 inh inactive.
CC1Cc2nc(SCC(=O)Nc3ccc4c(c3)OCO4)n(CCc3ccccc3)c(=O)c2S1 (configuration not stated) was read as KCC2 mod -4*, KCNK9 inh -12*, KCNQ1 act inactive, KCNQ1 block inactive, hERG protect -10, KCNK3 inh inactive, KCC2 secondary 0.0061, KCC2 bumet counter 0.0056, KCC2 sec2 0.034, HEK counter1 inconclusive, KCC2 retest ouab 0.017*, HEK293 Tl flux2 0.011, KCNK9 block conf 58%*, Kir21 sel inactive and KCNK9 uninduced inactive.
`CCSCCOC(=O)C1=C(C)NC(=O)NC1c1cc(OC)ccc1OC` (configuration not stated) gave KCNK9 inh inactive, KCNQ1 act inactive, KCNQ1 block inactive, hERG protect -6 and KCNK3 inh inactive.
`CC1=CCC[C@@H]2[C@@](C)(CC/C(C)=C/C(=O)O)[C@H](C)CC[C@@]12C` gave KCC2 mod 3.5*, KCNK9 inh inactive, KCNQ1 act inactive, KCNQ1 block inactive, hERG protect -1, KCNK3 inh inactive, KCC2 secondary 0.0073, KCC2 bumet counter 0.012*, KCC2 sec2 0.027, HEK counter1 0.015*, KCC2 retest ouab inconclusive, HEK293 Tl flux2 0.011, KCNK9 block conf inactive, Kir21 sel inactive and KCNK9 uninduced inactive.
Screening O=C(NNC(=S)Nc1ccc(Cl)c(Cl)c1)c1ccccn1 returned KCC2 mod 11*, KCNK9 inh inactive, KCNQ1 act inactive, KCNQ1 block inactive, hERG protect -11, KCNK3 inh inactive, KCC2 secondary 0.013*, KCC2 bumet counter 0.037*, KCC2 sec2 0.031, HEK counter1 0.019*, KCC2 retest ouab 0.051*, HEK293 Tl flux2 0.012*, KCNK9 block conf inactive, Kir21 sel inactive and KCNK9 uninduced inactive.
